Screening data (PubChem BioAssay)
Sampled rows, rich in hits. Any-hit rate of the full collection: about 2%.
HCV core dimer = HCV core protein dimerization inhibition. TR-FRET GST/Flag-core106 dimerization, 1536-well. inhibition, % at 5 µM. 300,000 tested, 0.33% active;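 active means inhibition above the mean of all tested compounds plus 3 SD, set per screening campaign, cut at about 45% in these data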
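Material: GST/Flag-tagged HCV core106 proteins. Incubation: 4 h, 22.5 °C incubation. Read-out basis: inhibition (%) from 671 over 617 nm ratio. Measured by: TR-FRET, excitation 340 nm, emission 617 and 671 nm.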
PABP polyA inh = PABP-poly(A) binding inhibition; P11940; inhibition, % at 35 µM; AID 2014; 290,000 tested, 1% active; PABP-poly(A) RNA binding, fluorescence polarization;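 further: calls also rest on retests at 20 µM and on dose response follow-up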
eIF4H FP inh = inhibitors of RNA binding by human eIF4H; eIF4H fluorescence polarization binding assay; Q15056; inhibition, % at 35 µM; AID 2012; 290,000 tested, 0.94% active;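 further: calls also rest on retests at 20 µM and on dose response follow-up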
MLLE-PAM2 inh = inhibitors of microRNA-mediated deadenylation, human PABP1 MLLE binding. GST-MLLE / FITC-PAM2 fluorescence polarization. inhibition, % at 20 µM. 360,000 tested, 0.36% active. AID 588489; in the data active means inhibition above about 35%, passing the limit was not always enough;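 further: plate controls were DMSO wells with GST-MLLE for no effect and wells lacking GST-MLLE protein for full effect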
DNA FID counter = fluorescent intercalator displacement, NS3 helicase counter-screen. DNA fluorescent intercalator displacement, fluorescence. inhibition, % at 7.9 µM. 290,000 tested, 0.17% active; in the data active means inhibition above about 37%;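 further: 0% = vehicle and 100% = reference compound; higher means more ethidium bromide displaced from hairpin DNA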
NS3 helicase inh = HCV NS3 helicase inhibition. 290,000 tested, 0.56% active. AID 1800. NS3 helicase DNA unwinding, Cy5 molecular beacon fluorescence. inhibition, % at 10.9 µM;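 active means inhibition above the mean of all tested compounds plus 3 SD, set per campaign, cut at about 35% in these data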;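 further: 0% = DMSO wells and 100% = thioflavine S control wells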
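Control set: DMSO versus 110 µM thioflavine S; Material: NS3 helicase fragment of HCV; Measured by: Cy5 fluorescence at 0 and 60 min, beacon hairpin quenching; Read-out basis: percent inhibition from t60/t0 fluorescence ratio; Times: reaction time 60 min, 25 °C; Repeats: single replicate; Compound dosing: single dose, 10.9 µM nominal final, DMSO 0.8% final.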
* hit, by the source's call. Unless noted, how the calls were made is not given here.

For CC(c1ccccc1)C1NC(C(=O)O)CS1 (stereo unspecified) the results were HCV core dimer -1.6, PABP polyA inh -2.7, eIF4H FP inh -0.1, MLLE-PAM2 inh 7.6, DNA FID counter -2.2 and NS3 helicase inh -9.2.
Screening O=c1c2ccccc2nnn1-c1ccccc1[N+](=O)[O-] returned MLLE-PAM2 inh 4.0.
Cc1cccc(NC(=O)c2ncn3c2C(=O)N[C@H](C)C3)c1 was read as MLLE-PAM2 inh -0.7.
`COc1cccc(/C=c2\sc3nc(-c4cccs4)nn3c2=O)c1OC` gave HCV core dimer 15.3, PABP polyA inh 4.5, eIF4H FP inh -0.1, MLLE-PAM2 inh -10.5, DNA FID counter -14.6 and NS3 helicase inh 0.0.
O=C(Nc1ccc2c(c1)nc1n2CCN(C2CCCCC2)C1)c1ccco1 was read as PABP polyA inh 21.9, eIF4H FP inh 93.8*, MLLE-PAM2 inh -29.4, DNA FID counter -12.8 and NS3 helicase inh -7.6.
`O=C(N/N=C/c1ccco1)c1cccc(N2Cc3ccccc3C2)c1` gave HCV core dimer 63.2*, PABP polyA inh 52.6*, eIF4H FP inh 91.1*, MLLE-PAM2 inh -1.7, DNA FID counter -16.7 and NS3 helicase inh 8.4.
`N/C(=N\OC(=O)CSc1ccccc1)c1ccc([N+](=O)[O-])cc1` gave HCV core dimer -1.1, PABP polyA inh -2.9, eIF4H FP inh 3.0, MLLE-PAM2 inh 40.9*, DNA FID counter 4.7 and NS3 helicase inh 2.0.
Screening COc1cc(/C=C2/C(=O)NN(c3ccc(Cl)cc3)C2=O)ccc1OC(=O)c1ccco1 returned HCV core dimer 10.8, PABP polyA inh 2.3, eIF4H FP inh 5.1, MLLE-PAM2 inh 16.7, DNA FID counter -12.0 and NS3 helicase inh 25.0.
Screening Clc1cccc(/C=N/N2CCN(Cc3ccccc3)CC2)c1 returned HCV core dimer 1.5, PABP polyA inh 10.3, eIF4H FP inh -1.5, MLLE-PAM2 inh 10.8, DNA FID counter -3.8 and NS3 helicase inh -8.2.
For Cc1ccccc1CNC(=O)c1ccc2nc([C@@H]3O[C@H](CO)[C@H](O)[C@H](O)[C@H]3O)[nH]c2c1 the results were MLLE-PAM2 inh -5.0.
`CN1OC[C@@H]2CN(Cc3ccc(Cl)cc3)[C@H](c3ccc(-n4ccnc4)cc3)C[C@@H]21` gave MLLE-PAM2 inh -0.5.
COC(=O)c1cc2c(-c3ccccc3)cc3ccccn3c-2c1C(=O)OC was read as HCV core dimer 30.0, PABP polyA inh 108.6*, eIF4H FP inh inconclusive, MLLE-PAM2 inh 35.4, DNA FID counter 9.4 and NS3 helicase inh 7.7.
`CSc1nc(SCC(N)=O)c2c3c(sc2n1)CN(C)CC3` gave HCV core dimer 9.4, PABP polyA inh 22.2, eIF4H FP inh 26.6, MLLE-PAM2 inh 2.7, DNA FID counter 8.6 and NS3 helicase inh -0.3.
`O=C(Nc1ccc2nc(-c3ccco3)[nH]c2c1)c1ccco1` gave HCV core dimer -2.4, PABP polyA inh 25.8*, eIF4H FP inh 60.7, MLLE-PAM2 inh 11.7, DNA FID counter -8.3 and NS3 helicase inh -4.3.
For COc1cccc(C(=O)NCC(=O)OCC(=O)NC2CCCCC2)c1 the results were MLLE-PAM2 inh -10.7.
`Oc1ccc(NCc2cccc(OCc3ccccc3)c2)cc1` gave HCV core dimer -1.8, PABP polyA inh 36.2*, eIF4H FP inh 69.3, MLLE-PAM2 inh -23.9, DNA FID counter -0.6 and NS3 helicase inh 25.2.
For O=C(CCN1CCOCC1)NC1CCCN(Cc2ccccc2F)C1 (stereo unspecified) the results were HCV core dimer -17.0, PABP polyA inh -10.3, eIF4H FP inh 2.5, MLLE-PAM2 inh 2.2, DNA FID counter 6.1 and NS3 helicase inh 1.6.
Cc1cc2cc(CNC(=O)c3ccc(Br)o3)ccc2[nH]1 was read as HCV core dimer 11.3, PABP polyA inh 25.7, eIF4H FP inh 8.8 and MLLE-PAM2 inh 56.5*.
`O=C(O)c1ccc2c(c1)NC(=O)C(N1CCCC1)S2` (stereo unspecified) gave HCV core dimer -1.1, PABP polyA inh 35.3, eIF4H FP inh 49.3, MLLE-PAM2 inh 54.8*, DNA FID counter 0.6 and NS3 helicase inh -9.2.
`COC(=O)[C@@H](NC(=O)Nc1ccc(C(C)=O)cc1)C(C)C` gave HCV core dimer 2.5, PABP polyA inh 36.3, eIF4H FP inh 56.9*, MLLE-PAM2 inh 0.8, DNA FID counter 2.0 and NS3 helicase inh 0.5.
`O=C(O)c1ccc(COc2ccccc2/C=C2/NC(=O)N(c3cccc(Cl)c3)C2=O)cc1` gave HCV core dimer 3.8, PABP polyA inh active, eIF4H FP inh 54.3*, MLLE-PAM2 inh -4.9, DNA FID counter -25.3 and NS3 helicase inh 21.6.
`COc1ccc(C2c3sc(=O)[nH]c3SC3C(=O)N(c4ccccc4)C(=O)C32)cc1` (stereo unspecified) gave HCV core dimer -4.6, PABP polyA inh -8.5, eIF4H FP inh 65.6*, MLLE-PAM2 inh 25.7, DNA FID counter -9.0 and NS3 helicase inh 8.7.
For CCOC1=C2[C@@H](CN(S(=O)(=O)c3ccc(C)cc3)[C@H]2c2ccccc2F)[C@H]2C(=O)N(C3CCCCC3)C(=O)[C@H]2C1 the results were MLLE-PAM2 inh -3.6.
For N#Cc1c(NC(=O)COC(=O)C2CC3C=CC2C3)oc(-c2ccccc2)c1-c1ccccc1 (stereo unspecified) the results were HCV core dimer 69.4*, PABP polyA inh 16.6, eIF4H FP inh 9.5, MLLE-PAM2 inh -3.9, DNA FID counter -11.7 and NS3 helicase inh 8.7.
`CC(C)Cc1cc(C(=O)Nc2ccc(F)cc2F)no1` gave HCV core dimer 11.5, PABP polyA inh -3.9, eIF4H FP inh 0.9, MLLE-PAM2 inh -12.0, DNA FID counter 3.7 and NS3 helicase inh -2.6.
`C[c-]1[c-](C)[c-](C)[c-](C)[c-]1C.[Fe].c1cc2nccc(N3CCCC3)[c-]2c1` (stereo unspecified) gave HCV core dimer -38.9, PABP polyA inh 129.0*, eIF4H FP inh 103.9* and MLLE-PAM2 inh 63.6*.
`O=S(=O)(NC(=S)c1ccccc1)c1ccccc1` gave HCV core dimer -5.4 and MLLE-PAM2 inh 46.4*.
Screening O=C(CSc1ccc(-c2ccco2)nn1)c1ccccc1 returned HCV core dimer 47.9*, PABP polyA inh active, eIF4H FP inh 101.4*, MLLE-PAM2 inh 27.6, DNA FID counter -12.7 and NS3 helicase inh 28.7.
`NS(=O)(=O)c1ccc(NC(=S)NC(=O)/C=C/c2ccco2)cc1` gave HCV core dimer 9.1, PABP polyA inh 3.7, eIF4H FP inh 85.3*, MLLE-PAM2 inh 3.8, DNA FID counter -1.5 and NS3 helicase inh 6.1.
